Source: ChEMBL document CHEMBL4513216, “Probing the Open Global Health Chemical Diversity Library for Multistage-Active Starting Points for Next-Generation Antimalarials” (ACS Infect Dis, 2020)

Assay: Toxicity liver stage against HepG2, at 10uM
Type: cell-based
Parameters: test concentration 10 uM, cell line HepG2-A16-CD81EGFP
Conditions: human, HepG2-A16-CD81EGFP cells; read-out: INHIBITION
Outline: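 Uninfected HepG2-A16-CD81EGFP cells, 3 × 10^3 per well, 1536-well, plated on prespotted compound at 10 μM final, parasite-free screening media added to match infected plates; puromycin 10 μM positive, DMSO 0.5% negative; run in parallel with 48 h PbLuc assay at 37 °C, 5% CO2; viability by CellTiter-Glo luminescence, normalized to controls.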

SMILES | cytotoxicity at 10 µM [%]
COCCOc1ccc(-c2noc([C@@H]3CCCN3C3CCC3)n2)cn1 | -4.26
CCOCCCNC(=O)CCCC(=O)n1nc(C)c2ccccc21 | -1.29
CO[C@@H]1CN(c2ccccc2)S(=O)(=O)[C@@]12CCN(C)C2 | 3.33
COc1cccc(CN2CC(O)CN(S(C)(=O)=O)CC2=O)c1OC (stereo not given) | -0.686
COC(=O)CCNC(=O)c1nc(NS(=O)(=O)c2ccccc2)sc1C | 8.23
O=c1c(NCCc2ccc(O)cc2)c(NCc2ccncc2)c1=O | -5.46
CCc1nnc2ccc(N3CCN(S(=O)(=O)c4ccc(Cl)s4)CC3)nn12 | 5.01
Cc1nc(N(C)C)nc(C)c1NS(=O)(=O)c1ccccc1Cl | 4.22
CNC(=O)[C@H]1C[C@@H]2CN(C(=O)c3ccsc3)C[C@@H]2N1S(C)(=O)=O | -2.42
CN1CCc2c(C#N)c(NCCCO)n3cnnc3c2C1 | 8.71
CC(C)OCCCNC(=O)C1CCCN(c2ccc3nncn3n2)C1 (stereo not given) | 1.77
CC(C)Cc1noc(C2CCCCN2C(=O)CCc2cnn(C)c2)n1 (stereo not given) | 3.6
Cc1nn(C)c2cn(C(C)C(=O)NCc3ccncc3)nc12 (stereo not given) | 1.91
CCCNC(=O)c1cc(C(C)C)nc(N2CCCC2)n1 | 8.77
CCn1c(NCc2ccco2)nc2c(C)nn(C)c2c1=O | 2.48
CCSCc1nc(O)c2nnn(C3CCN(Cc4ccco4)CC3)c2n1 | 8.79
Cc1cc(Cc2ccc(F)cc2)cc(C2CCCNC2)n1 (stereo not given) | -3.14
Fc1cc(F)cc(CN2CCC(c3cc4ncccc4cn3)CC2)c1 | -1.13
C[C@@H]1CN2C[C@H](O)CC2CN1Cc1ccncc1 (stereo not given in full) | 0.207
CCc1nnc(Nc2cc(C)nc(C3CCN(c4cnccn4)C3)n2)s1 (stereo not given) | 4.24
CC(C)CC(=O)N1CCCC1c1nccnc1Nc1ncccn1 (stereo not given) | -13.8
CNc1cc(CNC(=O)c2ccnc(OC)c2)nc(-c2ccncc2)n1 | -7.08

SMILES | cytotoxicity at 10 µM [%]
Cc1cc(-c2cnc(N3CCCC3)nc2-c2ccc(C)s2)on1 | -0.279
CN(C)C(=O)C1CN(Cc2ccccc2)CCN(S(C)(=O)=O)C1 (stereo not given) | -5.43
O=C(NCc1cccnc1)c1ccc2nccn2c1 | 8.08
O=C(NC1CCCCC1)N1CCCC1c1nnc2n1CCNC2 (stereo not given) | 14.4
Cc1ccnc(NC(=O)c2ccc(Cl)o2)c1 | 4.14
CC(C)CNC(=O)c1sccc1-n1cnnn1 | 0.00426
O=S(=O)(NCCCn1cncn1)c1ccc2c(c1)OCCO2 | 5.38
COc1ncc(NCc2ccsc2)cc1C(N)=O | 1.25
CCCn1nnnc1COC(=O)C1COc2ccc(Cl)cc2C1 (stereo not given) | -8.68
Clc1ccc(C2(NCc3noc(C4CC4)n3)CCCC2)cc1 | 13.3
Cc1n[nH]c(C2CN(C(=O)COCC(F)(F)F)CCO2)n1 (stereo not given) | 1.26
CC(CC(=O)N1CCCN(Cc2cscn2)CC1)n1cccc1 (stereo not given) | -8.01
COc1ccc(NCC(=O)NCC(=O)N2CCCC2)c(C(F)(F)F)c1 | 6.78
COc1cc(CNC(=O)N2CCCC2c2cc(C)no2)ccn1 (stereo not given) | 1.95
O=S(=O)(Cc1cccc(F)c1)NCC(O)Cc1ccccc1 (stereo not given) | 9.01
CC(C)(C)c1nnc(CN2CCN(C(=O)CC3CCCCC3)CC2)o1 | 15.3
Cc1cnn(CC2CCCN2CC(=O)N(C)Cc2cnn(C)c2)c1 (stereo not given) | 8.92
COCCN(Cc1ccc(F)cc1Cl)C(=O)c1cc(C)n[nH]1 | 0.886
CCc1nccn1C1CCCN(C(=O)c2cncn2-c2ccccc2)C1 (stereo not given) | 5.62
Cc1nn(C)c(N2CCOCC2)c1CNCc1cccnc1 | 7.11
CC(C)(C)C(=O)NS(=O)(=O)c1ccc(F)cc1C(F)(F)F | -1.18
COCCCNC(=O)C1CCN(CC2(O)CCC(C)CC2)CC1 (stereo not given) | 21.6

SMILES | cytotoxicity at 10 µM [%]
Cc1noc(C)c1CNC(=O)C1(NS(C)(=O)=O)CCCCC1 | 6.55
Cc1nc(NC(=O)C(C)S(C)(=O)=O)sc1Cc1ccccc1F (stereo not given) | 9.8
Cc1ccc(C(=O)NS(C)(=O)=O)cc1I | 6.22
CCOC(=O)CN1CCC(NC(=O)OC(C)(C)C)CC1 | 0.449
Cc1cc(C(=O)N2CCCS2(=O)=O)c(C)o1 | -11.1
CN(C1CCCC1)C(C)(C)C(=O)NCCNC(N)=O | -46.3
COC1COC2(CCN(C(=O)c3ccc4ccccc4c3)CC2)C1 (stereo not given) | -98.4
O=C(c1ccncc1)N1C[C@@H]2OCCN(CCN3CCCC3)[C@@H]2C1 | -77.1
CN(Cc1cncnc1)[C@H]1CN(Cc2ccco2)[C@@H]2CCCO[C@@H]21 | -78.7
CC(=O)N1CCCC2(CCN(C(=O)c3ccc(Cl)c(C(F)(F)F)c3)C2)C1 (stereo not given) | -74.4
COc1ccc(C(=O)N2Cc3c(Cn4ccnc4)nn(C)c3C2)cc1 | 4.89
CCc1ocnc1C(=O)N1CCC(n2cc(-c3ccsc3)nn2)CC1 | 1.47
CN(CCc1cnn(C)c1)C(=O)C1COc2ccccc2C1 (stereo not given) | 1.33
COc1ncc(-c2nccn2-c2ccccc2CN2CCOCC2)cn1 | 3.31
COCc1nc(N(C)C/C=C/c2ccccc2)c2cnn(C)c2n1 | -2.21
COCCn1c(=O)n(Cc2ccc(Cl)s2)c2cc(C(=O)O)ccc21 | -5.54
CCN1CC(C(=O)N2CCc3cc(C(N)=O)n(C)c3C2)CC1=O (stereo not given) | -47.5
O=C(N[C@@H]1CCNC[C@H]1O)c1ccc(-c2ccc(F)cc2)cc1 | -6.29
Cc1nc2c(c(NCc3ccc(-c4ccccn4)s3)n1)CCNCC2 | -59.5
Cc1ccc(CN2CCC3(C2)C(=O)N(CC(N)=O)c2ccccc23)s1 (stereo not given) | 5.37
CCCc1nc(CN(CC)Cc2ccoc2)no1 | -2.52
COC[C@]1(O)CCN(Cc2cnc(N3CCOCC3)nc2)CC1(C)C | 1.4

SMILES | cytotoxicity at 10 µM [%]
NC(=O)CN1CC2(CCC1=O)CCN(C(=O)c1ccccc1F)CC2 | 23.5
COCCn1ccnc1CN1CCc2[nH]cnc2C1c1cnn(C)c1C (stereo not given) | -2.77
Cc1nccn1-c1ccccc1CNC(=O)c1cn(CCN)nn1 | 1.58
CC(NCc1cn(CCC(N)=O)c2ccccc12)c1nncn1C (stereo not given) | 0.78
O=C1NCCCC[C@@H]1NC(=O)C1(N2CCCCC2)Cc2ccccc2C1 | -4.3
CC1=CCN(C(=O)Nc2ccccc2N2CCOC2=O)CC1 | -0.724
CN1CC2(CCN(C(=O)c3ccc(-n4cccn4)cc3Cl)C2)OC1=O (stereo not given) | 4.36
Cc1cc(N2CCC(O)(C(=O)O)CC2)nc2ccccc12 | -41.5
CCOc1ccc(CC(=O)N2C[C@H](C3CC3)[C@@H](N)C2)cc1 | -7.76
O=C(O)c1ccc(CC2CCN(S(=O)(=O)N3CCOCC3)C2)cc1 (stereo not given) | 1.62
COC[C@]1(O)CCN(c2cc(N3CCOCC3)ncn2)CC1(C)C | -3.81
CCc1noc(-c2cccc(NC(=O)C(C)(C)C)c2)n1 | -4.15
CN1CCC(C)(CN(C)Cc2ccc(CCC(C)(C)O)cc2)C1 (stereo not given) | -6.44
O=C(NCc1nncn1C1CCCCC1)C1COc2ccccc2C1 (stereo not given) | 3.16
N#Cc1cc2c(nc1SCc1cc(O)nc(O)n1)CCCC2 | -3.94
Cc1cnn(CCNCc2cccc(C#N)c2)c1 | -2.01
CC(=O)N(Cc1ncc(C(C)C)o1)C1CCN(CC2CCC2)C1 (stereo not given) | -11.8
Cc1noc2ncc(C(=O)N3CCCC(n4ccnc4C)C3)cc12 (stereo not given) | -13.4
Cc1noc(Cl)c1CCC(=O)N1CCC(CC(N)=O)CC1 | -0.0707
CCOc1ccc(NC(=O)NCc2csc(NC)n2)cc1C | -3.91
CS(=O)(=O)NCC1CCCN(C(=O)COCc2ccccc2)C1 (stereo not given) | -7.59
CC(O)CN1CCC(CNCc2ccccc2OC(F)(F)F)CC1 (stereo not given) | -11.6

SMILES | cytotoxicity at 10 µM [%]
Cn1cc(CN2CCCN(C(=O)c3cc(Cl)cn3C)CC2)cn1 | -1.63
Cc1c(C(=O)NC(CN2CCCC2=O)c2ccccc2)cnn1C (stereo not given) | -8.7
O=C(NCCNc1ncccn1)N(Cc1ccc(F)cc1F)C1CC1 | -2.84
Cc1csc(N2CCN(C(=O)CCc3nccs3)CC2)n1 | -3.68
Cc1nc(COc2ccc(CNCC3CN(C)CCO3)cc2)cs1 (stereo not given) | -13.1
Cc1ccc(OCCSC2=NCCN2)cc1 | -2.01
Cc1ccc(S(=O)(=O)N2CC[C@H]3CO[C@H](CN(C)C)[C@H]3C2)cc1 | -98.3
COCC(=O)NC1CC2(CCN(Cc3ccco3)CC2)c2ccccc21 (stereo not given) | 5.61
O=C(C1CCC1)N1C[C@@H](c2ccsc2)[C@@H]2CN(C3CCCCC3)CC[C@@H]21 | 1.32
c1ccc(NC[C@@H]2CCC[C@@H]3CN(Cc4cccnc4)C[C@@H]32)nc1 | 2.78
Fc1ccc(CN2Cc3nccn3CC(CN3CCOCC3)C2)cc1 (stereo not given) | -73.7
CCN1CCOCC12CCN(c1cnccn1)CC2 | -111
Cn1cc(CN2C[C@@H]3COC[C@]3(C(=O)NCCc3ccccc3)C2)cn1 | 8.86
CC(C)N1CCO[C@@H]2CN(C(=O)NCc3ccccc3)CC[C@@H]2C1 | -102
CCOCC1CC2(CCN(C(=O)c3ccccn3)CC2)CO1 (stereo not given) | -3.76
c1cnn(Cc2nnc3n2CCCN(Cc2ccsc2)C3)c1 | -0.714
Cc1ccc(CN2CC[C@H]3[C@@H]2CCC(=O)N3CCN2CCCC2)s1 | 3.01
CN1CCN(Cc2cccnc2)C(=O)C12CCN(Cc1ccco1)CC2 | -4.34
CCOCC(=O)N1C[C@@H]2CCN(c3cnccn3)C[C@@H]2C1 | 1.2
COCCN1CCCC12CCN(C(=O)CC1CCCC1)CC2 | 5.47
Fc1cnc(N2CCCC3(CN(Cc4cccs4)CCO3)C2)nc1 (stereo not given) | 7.37
COc1ccc(C(=O)N2C[C@@H]3CC[C@H]2CN(C)C3)cc1Cl | 5.79
